Reference: ChEMBL document CHEMBL1275294, “Synthesis and anticancer activity evaluation of 4-thiazolidinones containing benzothiazole moiety” (2010)
Calls of active or inactive are those of the source. The calls are words filed in the database; no cut-off is given here.

What was measured:
[1] = Anticancer activity against human NCI60 cells assessed as cell growth at 10 uM after 48 hrs by SRB assay; format: functional; conditions: NCI60, 48 h, read-out: Activity
How it was run: (§1)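 NCI primary screen: compound added at a single concentration of 10^-5 M to the human tumor cell line panel, 48 h incubation, end-point by sulforhodamine B protein staining read spectrophotometrically. Result expressed as percent growth of treated cells relative to untreated control cells.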

NCI60 = experiment: Anticancer activity against human NCI60 cells assessed as cell growth inhibition after 48 hrs by SRB assay; format: functional, cell-based
How it was run: (§2)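 NCI full panel of about 60 human tumor cell lines, five 10-fold dilutions from 10^-4 to 10^-8 M, 48 h continuous exposure, SRB protein assay read spectrophotometrically. Percent growth from time-zero, untreated-control and treated absorbances. GI50 is the molar concentration giving 50% net growth inhibition, TGI total inhibition, LC50 50% net cell death. Mean graph midpoints include insensitive lines at the top concentration.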

UO-31 = experiment: Anticancer activity against human UO31 cells assessed as cell growth at 10 uM after 48 hrs by SRB assay; format: functional; conditions: UO-31, 48 h, read-out: Activity; how it was run: as §1
OVCAR-4 = experiment: Growth inhibition of human OVCAR4 cells after 48 hrs by SRB assay; format: functional; conditions: OVCAR-4, 48 h; how it was run: as §2
NCI-H23 = experiment: Growth inhibition of human NCI-H23 cells after 48 hrs by SRB assay; format: functional; conditions: NCI-H23, 48 h; how it was run: as §2
U-251 = experiment: Growth inhibition of human U251 cells after 48 hrs by SRB assay; format: functional; conditions: U-251, 48 h; for TGI: read-out: pTGI (converted); how it was run: as §2
SF-539 = experiment: Growth inhibition of human SF539 cells after 48 hrs by SRB assay; format: functional; conditions: SF-539, 48 h; how it was run: as §2
BT-549 = experiment: Growth inhibition of human BT549 cells after 48 hrs by SRB assay; format: functional; conditions: BT-549, 48 h; for TGI: read-out: pTGI (converted); how it was run: as §2
HCT-116 = experiment: Growth inhibition of human HCT116 cells after 48 hrs by SRB assay; format: functional; conditions: HCT-116, 48 h; how it was run: as §2
HOP-92 [2] = experiment: Growth inhibition of human HOP92 cells after 48 hrs by SRB assay; format: functional; conditions: HOP-92, 48 h; how it was run: as §2
MDA-MB-435 = experiment: Growth inhibition of human MDA-MB-435 cells after 48 hrs by SRB assay; format: functional; conditions: MDA-MB-435, 48 h; how it was run: as §2
MCF7 = experiment: Growth inhibition of human MCF7 cells after 48 hrs by SRB assay; format: functional; conditions: MCF7, 48 h; how it was run: as §2
[3] = Growth inhibition of human NCI-ADR-RES cells after 48 hrs by SRB assay; format: functional; how it was run: as §2
UACC-62 = experiment: Growth inhibition of human UACC62 cells after 48 hrs by SRB assay; format: functional; conditions: UACC-62, 48 h; how it was run: as §2
SNB-75 [4] = experiment: Anticancer activity against human SNB75 cells assessed as cell growth at 10 uM after 48 hrs by SRB assay; format: functional; conditions: SNB-75, 48 h, read-out: Activity; how it was run: as §1
ACHN = experiment: Growth inhibition of human ACHN cells after 48 hrs by SRB assay; format: functional; how it was run: as §2
SF-295 [5] = experiment: Growth inhibition of human SF295 cells after 48 hrs by SRB assay; format: functional; conditions: SF-295, 48 h; how it was run: as §2
T47D = experiment: Growth inhibition of human T47D cells after 48 hrs by SRB assay; format: functional; how it was run: as §2
SNB-19 = experiment: Growth inhibition of human SNB19 cells after 48 hrs by SRB assay; format: functional; conditions: SNB-19, 48 h; how it was run: as §2
PC-3 = experiment: Growth inhibition of human PC3 cells after 48 hrs by SRB assay; format: functional; conditions: PC-3, 48 h; how it was run: as §2
DU-145 = experiment: Growth inhibition of human DU145 cells after 48 hrs by SRB assay; format: functional; conditions: DU-145, 48 h; how it was run: as §2
RPMI-8226 [6] = experiment: Growth inhibition of human RPMI8226 cells after 48 hrs by SRB assay; format: functional; conditions: RPMI-8226, 48 h; how it was run: as §2
KM12 = experiment: Growth inhibition of human KM12 cells after 48 hrs by SRB assay; format: functional; conditions: KM12, 48 h; how it was run: as §2
SK-MEL-28 = experiment: Growth inhibition of human SK-MEL-28 cells after 48 hrs by SRB assay; format: functional; conditions: SK-MEL-28, 48 h; how it was run: as §2
OVCAR-3 = experiment: Growth inhibition of human OVCAR-3 cells after 48 hrs by SRB assay; format: functional; conditions: OVCAR-3, 48 h; how it was run: as §2
A498 = experiment: Growth inhibition of human A498 cells after 48 hrs by SRB assay; format: functional; conditions: A498, 48 h; how it was run: as §2
HL-60(TB) = experiment: Growth inhibition of human HL-60(TB) cells after 48 hrs by SRB assay; format: functional; conditions: HL-60, 48 h
How it was run: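 NCI 60-cell-line screen, five 10-fold dilutions of the compound, 48-h continuous drug exposure. Cell growth is measured with the sulforhodamine B protein stain and read spectrophotometrically against untreated controls and a time-zero plate (Tz). GI50 is the molar concentration giving 50% net growth inhibition. Values outside the tested range are reported as above or below the extreme concentration.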

SW-620 = experiment: Growth inhibition of human SW620 cells after 48 hrs by SRB assay; format: functional; conditions: SW-620, 48 h; how it was run: as §2
NCI-H226 = experiment: Growth inhibition of human NCI-H226 cells after 48 hrs by SRB assay; format: functional; conditions: NCI-H226, 48 h; how it was run: as §2
LOX IMVI = experiment: Growth inhibition of human LOXIMVI cells after 48 hrs by SRB assay; format: functional; how it was run: as §2
SR = experiment: Anticancer activity against human SR cells assessed as cell growth at 10 uM after 48 hrs by SRB assay; format: functional; conditions: read-out: Activity; how it was run: as §1
SNB-75 [7] = experiment: Growth inhibition of human SNB75 cells after 48 hrs by SRB assay; format: functional; conditions: SNB-75, 48 h; how it was run: as §2
RXF 393 = experiment: Anticancer activity against human RXF393 cells assessed as cell growth at 10 uM after 48 hrs by SRB assay; format: functional; conditions: RXF 393, 48 h, read-out: Activity; how it was run: as §1
SF-295 [8] = experiment: Anticancer activity against human SF295 cells assessed as cell growth at 10 uM after 48 hrs by SRB assay; format: functional; conditions: SF-295, 48 h, read-out: Activity; how it was run: as §1
HOP-92 [9] = experiment: Anticancer activity against human HOP92 cells assessed as cell growth at 10 uM after 48 hrs by SRB assay; format: functional; conditions: HOP-92, 48 h, read-out: Activity; how it was run: as §1
RPMI-8226 [10] = experiment: Anticancer activity against human RPMI8226 cells assessed as cell growth at 10 uM after 48 hrs by SRB assay; format: functional; conditions: RPMI-8226, 48 h, read-out: Activity; how it was run: as §1

## COc1ccc(/C=C2\S/C(=N/c3nc4ccc(C)cc4s3)NC2=O)cc1
[1]
  growth at 10 µM: 106%
NCI60
  growth inhibition (GI): inactive
UO-31
  growth at 10 µM: 80.4%

## COc1ccc(NC(=O)COc2ccc(Cl)cc2/C=C2\S/C(=N/c3nc4ccc(C)cc4s3)NC2=O)cc1
OVCAR-4
  GI50: 6.03 µM
OVCAR-4; read-out: pTGI
  TGI: > 100 µM
NCI-H23
  GI50: 7.76 µM
NCI-H23; read-out: pTGI (converted)
  TGI: 25.1 µM
U-251
  GI50: 5.01 µM
  TGI: 20 µM
SF-539
  GI50: 1.78 µM
SF-539; read-out: pTGI (converted)
  TGI: 3.63 µM
BT-549
  GI50: 6.03 µM
  TGI: 27.5 µM
HCT-116
  GI50: 4.57 µM
HCT-116; read-out: pTGI (converted)
  TGI: 34.7 µM
HOP-92 [2]
  GI50: 0.457 µM
HOP-92 [2]; read-out: pTGI (converted)
  TGI: 10.2 µM
MDA-MB-435
  GI50: 10 µM
MDA-MB-435; read-out: pTGI (converted)
  TGI: 34.7 µM
MCF7
  GI50: 4.27 µM
MCF7; read-out: pTGI
  TGI: > 100 µM
[3]
  GI50: 6.76 µM
[3]; read-out: pTGI
  TGI: > 100 µM
UACC-62
  GI50: 5.37 µM
UACC-62; read-out: pTGI (converted)
  TGI: 39.8 µM
SNB-75 [4]
  growth at 10 µM: -86.5%
[1]
  growth at 10 µM: -36.9%
ACHN
  GI50: 6.46 µM
ACHN; read-out: pTGI (converted)
  TGI: 66.1 µM
NCI60
  growth inhibition (GI): Active
SF-295 [5]
  GI50: 3.39 µM
SF-295 [5]; read-out: pTGI (converted)
  TGI: 15.5 µM
T47D
  GI50: 4.79 µM
T47D; read-out: pTGI
  TGI: > 100 µM
SNB-19
  GI50: 5.5 µM
SNB-19; read-out: pTGI (converted)
  TGI: 25.1 µM
PC-3
  GI50: 4.9 µM
PC-3; read-out: pTGI
  TGI: > 100 µM

## COc1ccc(NC(=O)COc2ccc(Cl)cc2/C=C2\SC(=S)N(Nc3nc4ccccc4s3)C2=O)cc1
DU-145
  GI50: 2.09 µM
DU-145; read-out: pTGI (converted)
  TGI: 3.98 µM
RPMI-8226 [6]
  GI50: 5.37 µM
RPMI-8226 [6]; read-out: pTGI (converted)
  TGI: 12.9 µM
U-251
  GI50: 2.95 µM
  TGI: 9.33 µM
KM12
  GI50: 2.24 µM
KM12; read-out: pTGI (converted)
  TGI: 4.9 µM
BT-549
  GI50: 3.02 µM
  TGI: 8.91 µM
SK-MEL-28
  GI50: 2.19 µM
SK-MEL-28; read-out: pTGI (converted)
  TGI: 4.47 µM
OVCAR-3
  GI50: 2 µM
OVCAR-3; read-out: pTGI (converted)
  TGI: 3.72 µM
A498
  GI50: 2.57 µM
A498; read-out: pTGI (converted)
  TGI: 5.75 µM
HL-60(TB)
  GI50: 2.29 µM
HL-60(TB); read-out: pTGI (converted)
  TGI: 6.92 µM
SW-620
  GI50: 2.45 µM
SW-620; read-out: pTGI (converted)
  TGI: 6.31 µM
[1]
  growth at 10 µM: 50.4%
NCI-H226
  GI50: 2.95 µM
NCI-H226; read-out: pTGI (converted)
  TGI: 6.92 µM
LOX IMVI
  GI50: 1.66 µM
LOX IMVI; read-out: pTGI (converted)
  TGI: 3.24 µM
SR
  growth at 10 µM: -71.5%
NCI60
  growth inhibition (GI): Active
SNB-75 [7]
  GI50: 1.58 µM
SNB-75 [7]; read-out: pTGI (converted)
  TGI: 9.55 µM

## COc1cc(/C=C2\SC(=S)N(Nc3nc4ccccc4s3)C2=O)ccc1O
[1]
  growth at 10 µM: 97.7%
NCI60
  growth inhibition (GI): inactive
RXF 393
  growth at 10 µM: -0.71%

## CCN(CC)c1ccc(/C=C2\SC(=S)N(Nc3nc4ccccc4s3)C2=O)cc1
[1]
  growth at 10 µM: 98.5%
NCI60
  growth inhibition (GI): inactive
UO-31
  growth at 10 µM: 77.3%

## Cc1ccc2nc(/N=C3\NC(=O)/C(=C/c4ccc(Cl)cc4)S3)sc2c1
[1]
  growth at 10 µM: 56.5%
NCI60
  growth inhibition (GI): inactive
SF-295 [8]
  growth at 10 µM: 4.01%

## COc1ccc(NC(=O)COc2ccc(/C=C3\SC(=S)N(Nc4nc5ccccc5s4)C3=O)cc2OC)cc1
[1]
  growth at 10 µM: 107%
NCI60
  growth inhibition (GI): inactive
UO-31
  growth at 10 µM: 78.6%

## CCN(CC)c1ccc(/C=C2\S/C(=N/c3nc4ccc(C)cc4s3)NC2=O)cc1
[1]
  growth at 10 µM: 69%
NCI60
  growth inhibition (GI): inactive
SF-295 [8]
  growth at 10 µM: 22.5%

## Cc1ccc2nc(/N=C3\NC(=O)/C(=C/c4cc(Cl)ccc4OCC(N)=O)S3)sc2c1
[1]
  growth at 10 µM: 91.8%
NCI60
  growth inhibition (GI): inactive
HOP-92 [9]
  growth at 10 µM: 51.4%

## CCOC(=O)c1ccc(NC(=O)COc2ccc(Cl)cc2/C=C2\SC(=S)N(Nc3nc4ccccc4s3)C2=O)cc1
RPMI-8226 [10]
  growth at 10 µM: 20%
[1]
  growth at 10 µM: 74.7%
NCI60
  growth inhibition (GI): inactive
